# Assay outcomes: PubChem BioAssay, several laboratories
# Only some compounds are listed: those with a hit (about 1.8% of all), similar ones and a draw of the others.
# PREPL inh: PREPL enzyme inhibitors, primary screen, biochemical, fluorescence polarization; recombinant PREPL, fluorescence polarization activity-based probe; inhibition, % at 5.96 µM; Prolyl endopeptidase-like (Homo sapiens), Q4J6C6; 0.68% of 320,000 active;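 note: 0% = enzyme with DMSO and 100% = wells lacking enzyme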
# SKN-1 block: suppressors of acrylamide-induced Pgst-4::GFP reporter in worms, primary screen, SKN-1 inhibitor project, whole organism, uHTS, GFP/RFP fluorescence ratio, strain VP596. 0.49% of 360,000 active. C. elegans VP596 Pgst-4::GFP/RFP ratio, 24 h. AID 624304, 2012. inhibition, % at 21.8 µM;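 active = interference check ratio from 0.5 to 1.5 plus GFP to RFP signal ratio inhibition reaching or exceeding a fixed threshold, cut at about 30% in these data, passing the limit was not always enough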
# MT1-MMP act inh: blockers of MT1-MMP proenzyme processing, primary screen, HT1080 RFP-PRO-GFP cells, GFP/RFP fluorescence; AID 651647, 2012; GFP/RFP ratio change, % at 20 µM; Matrix metalloproteinase-14 (Homo sapiens), P50281; GFP/RFP ratio fluorescence, overnight; percent of plate control window, DMSO zero; 0.061% of 360,000 active;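 active = GFP/RFP ratio change of at least 30% with cell ATP level not reduced by more than half and red fluorescence within 50% of control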
#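 Assay system – RFP-PRO-GFP reporter HT1080 cells · Compound dosing – single dose of 20 µM compound, 1% DMSO final · Incubation – overnight compound exposure at 37 °C · Measure – GFP/RFP fluorescence ratio · Benchmarks – DMSO wells and RFP-L50D-GFP cells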
# iPSC survival up: enhancers of single-cell hiPSC survival, primary screen, ATPlite luminescence. 100% = ROCK inhibitor wells, 0% = DMSO. survival enhancement, % at 20 µM. 0.044% of 360,000 active. AID 602274, 2012; in the data active = survival enhancement above about 18%;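 note: cells exposed to compounds for 16 hours before the ATP read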
# E coli Lon inh: inhibitors of E. coli Lon protease, primary screen, biochemical, fluorescence polarization; P0A9M0; purified E. coli Lon protease; inhibition, % at 7.94 µM; 0.42% of 360,000 active; AID 602123, 2011; in the data active = inhibition above about 13%, passing the limit was not always enough;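 note: 0% = enzyme with probe and DMSO and 100% = no enzyme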
# TbMetRS inhib: T. brucei MetRS inhibitors, primary screen, biochemical, luminescence | methionyl-tRNA synthetase (Trypanosoma brucei brucei) | purified T. brucei MetRS, ATP depletion, Kinase-Glo luminescence | inhibition, % at 11.9 µM | 0.4% of 360,000 active | AID 624268, 2012;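 active = inhibition above a per-plate cutoff of the control wells' mean inhibition plus 3 SD, cut at about 5.5% in these data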;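 note: 0% = DMSO wells median and 100% = median of wells with control inhibitor compound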
#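 System: purified T. brucei MetRS enzyme / Detection: Kinase-Glo luciferase luminescence reporting remaining unconsumed ATP / Medium: HEPES buffer with MgCl2, KCl, DTT, spermine, BSA, pyrophosphatase / Replication: singlicate, one well per compound / Evaluation: percent inhibition relative to median high and low control wells / Schedule: 2 h aminoacylation at 25 °C after 15 min preincubation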
# PREPL confirm: human PREPL enzyme inhibitors, confirmation, biochemical, fluorescence polarization. shares compounds with PREPL inh. recombinant PREPL, fluorescence polarization activity probe. inhibition, % at 5.96 µM. 67% of 2,000 active. AID 2803, 2010;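 note: 0% = protein with DMSO and 100% = wells lacking protein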
# eLon confirm: E. coli Lon protease inhibitor retest, confirmation, biochemical, fluorescence polarization. shares compounds with E coli Lon inh. purified E. coli Lon. inhibition, % at 7.94 µM. 31% of 1,400 active; in the data active = inhibition above about 16%;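 note: 0% = enzyme with probe and DMSO and 100% = no enzyme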
# The depositor's hits bear a star; nt = no result given; + = active, no number. Cut-off read from the data, not from the text of the source, unless noted: active = inhibition above about 43%; inactive = the rest.
SMILES,PREPL inh,SKN-1 block,MT1-MMP act inh,iPSC survival up,E coli Lon inh,TbMetRS inhib,PREPL confirm,eLon confirm
CC1CN(S(=O)(=O)c2cccc(C(=O)OCC(=O)c3cccs3)c2)CC(C)O1 (centres undefined),8,-5,1,-1,-1,0,nt,nt
CCOC(=O)C1CCCN(C(=O)C2c3ccccc3Oc3ccccc32)C1 (centres undefined),65*,48,-178,14,+,0,-2,36*
Cc1ccc(/C(N)=N/OC(=O)CCCc2ccccc2)cc1,-7,6,-2,0,2,0,nt,nt
O=C1c2ccccc2-c2onc3ccc(NCc4ccco4)c1c23,82*,59,77,0,128*,-1,106*,118*
Nc1ccccc1N=Nc1ccccc1N,50*,26,24,-3,49*,0,43*,40*
Cc1ccc(CNC(=O)COC(=O)CCC(=O)c2cccs2)cc1,-8,-1,1,0,-1,1,nt,nt
C[C@H](CO)N1C[C@H](C)[C@@H](CN(C)S(=O)(=O)c2cccs2)Oc2c(NC(=O)Cc3ccccc3)cccc2C1=O,43*,22,-4,2,-4,0,36,nt
CCN(CC)CCNc1ccc(CO)c2sc3ccccc3c(=O)c12,45*,1,-1,-3,-5,0,58*,nt
Cc1cc(C)cc(C(=O)NCC(=O)OCC(=O)NCC(F)(F)F)c1,7,-12,-3,0,-4,-1,nt,nt
CCNc1c([N+](=O)[O-])c(=O)n(CC)c2ccccc12,14,6,-1,1,-2,0,nt,nt
O=C(C[C@H]1C/C=C\C[C@@H](Cc2ccc(F)cc2)C(=O)OC[C@H]2CCCN2C1=O)NCCO,47*,11,-2,4,-3,0,48*,nt
Cc1cc(-c2csc(N)n2)c(C)n1C,52*,15,-1,-1,16*,1,14,1
Cn1c(=O)cc2c3c(c(N4CCCCC4)ccc31)C(=O)c1ccccc1-2,55*,73,26,0,+,-1,57*,73*
CNC(=O)OCc1ncn(-c2ccccc2)c1COC(=O)NC,nt,8,4,0,2,0,nt,nt
COc1ccc(C(=O)NC2CCN(CC(=O)Nc3c(C)cccc3C)CC2)cc1OC,-2,-15,2,-1,7,-1,nt,nt
O=C1C(Cl)=C(NCc2ccco2)C(=O)c2ccccc21,nt,23,-3,-3,-5,0,nt,nt
O=C(O)c1ccc(Cn2ccc3ccccc32)o1,-1,10,-5,1,4,0,nt,nt
Cn1c(=O)c(NCCc2ccccc2)c2c3c(cccc31)C(=O)c1ccccc1-2,163*,46,-67,-1,+,0,166*,-457
